{"source": "paper PMC7610487", "about": "(Nature chemical biology, 2020)", "test_system": "zebrafish embryos", "test": "Effects of the fluorogens on zebrafish embryogenesis", "format": "in vivo", "outline": "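Wild-type AB zebrafish embryos were raised at 28°C and staged as hours postfertilization. Fluorogen exposure started at 50% epiboly, either as a 1 h pulse or continuously overnight to 24 hpf. At 48 hpf, embryos were examined by brightfield microscopy and scored into three classes: no defect, axis defects, or dead.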", "key": {"[1]": {"conditions": "5 μM fluorogen during 1 hour at 50% epiboly"}, "[2]": {"conditions": "5 μM fluorogen overnight from 50% epiboly to 24 hpf"}}}
{"compound": "COc1cc(C=C2SC(=S)NC2=O)cc(OC)c1O", "note": "[HBR-3,5DOM, 4-hydroxy-3,5-dimethoxybenzylidene rhodanine]", "values": [{"measurement": "effects on embryos scored at 48 hpf", "setting": "[1]", "result": "No deleterious effects"}, {"measurement": "effects on embryos scored at 48 hpf", "setting": "[2]", "result": "No deleterious effects"}]}
{"compound": "Cc1cc(C=C2SC(=S)NC2=O)ccc1O", "note": "[HMBR, 4-hydroxy-3-methylbenzylidene rhodanine]", "values": [{"measurement": "effects on embryos scored at 48 hpf", "setting": "[1]", "result": "No deleterious effects"}, {"measurement": "effects on embryos scored at 48 hpf", "setting": "[2]", "result": "No deleterious effects"}]}
